Test results as given in ChEMBL document CHEMBL1153423, “Identification and characterization of small molecule inhibitors of a class I histone deacetylase from Plasmodium falciparum” (J Med Chem, 2009).

T1: Histone deacetylase (Plasmodium falciparum, UniProt Q9XYC7)
T1 sequence (Q9XYC7 whole entry): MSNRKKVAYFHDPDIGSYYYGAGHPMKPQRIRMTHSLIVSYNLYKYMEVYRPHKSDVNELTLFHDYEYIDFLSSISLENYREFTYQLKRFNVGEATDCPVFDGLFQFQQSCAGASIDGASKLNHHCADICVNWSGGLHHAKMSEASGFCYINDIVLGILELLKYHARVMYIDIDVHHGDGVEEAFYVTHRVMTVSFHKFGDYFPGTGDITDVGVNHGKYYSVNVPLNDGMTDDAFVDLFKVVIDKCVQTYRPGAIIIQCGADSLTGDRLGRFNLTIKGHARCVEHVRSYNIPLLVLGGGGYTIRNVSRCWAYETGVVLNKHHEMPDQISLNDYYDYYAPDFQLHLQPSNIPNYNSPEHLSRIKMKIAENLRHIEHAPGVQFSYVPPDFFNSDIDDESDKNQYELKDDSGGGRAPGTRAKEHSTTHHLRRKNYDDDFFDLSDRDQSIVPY


What was measured:
[1] = tested on: Plasmodium falciparum; assay: Antimalarial activity against Plasmodium falciparum 3D7 by [3H]hypoxanthine uptake; type: functional, organism-based
[2] = biological target: T1, Histone deacetylase; assay: Inhibition of Plasmodium falciparum HDAC1 expressed in Drosophila melanogaster S2 cells; type: cell-based
Outline: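 Recombinant pfHDAC-1 cDNA carrying a C-terminal HPC4 epitope tag was expressed in Drosophila S2 cells. A stable pool was selected with blasticidin after co-transfection, and the enzyme was purified via the HPC4 tag. Substrate characterisation used the fluorogenic peptide Ac-Leu-Gly-Lys(Ac)-AMC, with a Michaelis–Menten fit.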

[3] = tested on: MM1.S; assay: Inhibition of histone acetylation in human MM1S cells at 0.2 uM relative to untreated control; type: functional
[4] = Growth inhibition of human MM1S cells; type: cell-based; settings: mm1.s
[5] = substrate: CC(=O)NCCCC[C@H](NC(=O)CNC(=O)[C@H](CC(C)C)NC(C)=O)C(=O)Nc1ccc2c(C)cc(=O)oc2c1; assay: (§1) Activity of Plasmodium falciparum HDAC1 expressed in Drosophila melanogaster S2 cells by Michaelis-Menten method; type: cell-based
Outline: (§2)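 pfHDAC-1 cDNA with a C-terminal HPC4 epitope tag was expressed in a stable blasticidin-selected Drosophila S2 pool and purified through the tag. Activity was measured on the acetyl-lysine AMC peptide substrates Ac-Leu-Gly-Lys(Ac)-AMC and Boc-Lys(trifluoroacetyl)-AMC. kcat and apparent Km were obtained by fitting the Michaelis–Menten model to the rate data.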

[6] = substrate: Cc1cc(=O)oc2cc(NC(=O)[C@H](CCCCNC(=O)C(F)(F)F)NC(=O)OC(C)(C)C)ccc12; assay: as §1; type: cell-based; outline: as §2

Molecule | IC50 [1] | IC50 [2] | fold change (FC) [3] | Activity [4] | Km [5] | kcat [5] | Km [6] | kcat [6]
O=C(CCCCC(=O)NN/C=C/c1cc(O)ccc1Br)NO | 30 nM | 89 nM | 1.1 | Non-toxic | – | – | – | –
CN(C)c1ccc(/C=C/NNC(=O)CCCCCC(=O)NO)c(O)c1 | 24 nM | 37 nM | 1.2 | Non-toxic | – | – | – | –
O=C(CCCCCCC(=O)NN/C=C/c1cc(O)ccc1O)NO | 142 nM | 110 nM | 1.1 | Non-toxic | – | – | – | –
COc1ccc(Br)c(/C=C/NNC(=O)CCCCCC(=O)NO)c1 | > 500 nM | 22 nM | 1.1 | Non-toxic | – | – | – | –
COc1cc(/C=C/NNC(=O)CCCCCC(=O)NO)c(Br)cc1O | 47 nM | 59 nM | 1 | Non-toxic | – | – | – | –
O=C(CCCCCC(=O)NN/C=C/c1ccccc1Br)NO | 15 nM | 37 nM | 1.1 | Non-toxic | – | – | – | –
O=C1CCc2c(ccc3ccccc23)O1 [SPLITOMICIN] | > 10000 nM | > 10000 nM | – | – | – | – | – | –
O=C(CCCCCC(=O)NN/C=C/c1c(O)ccc2ccccc12)NO | 20 nM | 41 nM | 1 | Non-toxic | – | – | – | –
O=C(CCCCC(=O)NN/C=C/c1ccc(O)cc1Br)NO | 53 nM | 106 nM | 1.1 | Non-toxic | – | – | – | –
O=C(CCCCCC(=O)NN/C=C/c1ccc(-n2ccnc2)cc1)NO | 57 nM | 15 nM | 1 | Non-toxic | – | – | – | –
Cc1[nH]c2ccccc2c1CCNCc1ccc(/C=C/C(=O)NO)cc1 [PANOBINOSTAT] | 21 nM | – | – | – | – | – | – | –
O=C(CCCCCC(=O)NN/C=C/c1cccnc1Br)NO | 22 nM | 36 nM | 0.9 | Non-toxic | – | – | – | –
O=C(CCCCCC(=O)NN/C=C/c1cc2c(cc1Br)OCO2)NO | 59 nM | 20 nM | 1 | Non-toxic | – | – | – | –
COc1cc(/C=C/NNC(=O)CCCCC(=O)NO)c(Br)cc1O | 498 nM | 59 nM | 1.2 | Non-toxic | – | – | – | –
Nc1ccccc1NC(=O)c1ccc(CNC(=O)OCc2cccnc2)cc1 [ENTINOSTAT] | > 10000 nM | – | – | – | – | – | – | –
CCC(=O)CCCCC[C@@H]1NC(=O)[C@H]2CCCCN2C(=O)[C@H]([C@@H](C)CC)NC(=O)[C@H](Cc2cn(OC)c3ccccc23)NC1=O [APICIDIN] | 33 nM | – | – | – | – | – | – | –
O=C(CCCCCC(=O)NN/C=C/c1cc(O)ccc1Br)NO | 35 nM | 49 nM | 1 | Non-toxic | – | – | – | –
O=C(CCCCCC(=O)NN/C=C/c1cccc(O)c1)NO | 99 nM | 59 nM | 1.2 | Non-toxic | – | – | – | –
O=C(CCCCCCC(=O)NN/C=C/c1c(O)cc(O)cc1O)NO | 50 nM | 43 nM | 1.1 | Non-toxic | – | – | – | –
O=C(CCCCCC(=O)NN/C=C/c1ccccc1Cl)NO | 288 nM | 90 nM | 0.9 | Non-toxic | – | – | – | –
CC(/C=C/C(=O)NO)=C\[C@@H](C)C(=O)c1ccc(N(C)C)cc1 [TRICHOSTATIN] | 16 nM | 0.6 nM | – | – | – | – | – | –
Histone deacetylase (Plasmodium falciparum), Q9XYC7 (protein) MSNRKKVAYFHDPDIGSYYYGAGHPMKPQRIRMTHSLIVSYNLYKYMEVYRPHKSDVNELTLFHDYEYIDFLSSISLENYREFTYQLKRFNVGEATDCPVFDGLFQFQQSCAGASIDGASKLNHHCADICVNWSGGLHHAKMSEASGFCYINDIVLGILELLKYHARVMYIDIDVHHGDGVEEAFYVTHRVMTVSFHKFGDYFPGTGDITDVGVNHGKYYSVNVPLNDGMTDDAFVDLFKVVIDKCVQTYRPGAIIIQCGADSLTGDRLGRFNLTIKGHARCVEHVRSYNIPLLVLGGGGYTIRNVSRCWAYETGVVLNKHHEMPDQISLNDYYDYYAPDFQLHLQPSNIPNYNSPEHLSRIKMKIAENLRHIEHAPGVQFSYVPPDFFNSDIDDESDKNQYELKDDSGGGRAPGTRAKEHSTTHHLRRKNYDDDFFDLSDRDQSIVPY | – | – | – | – | 30 µM | 0.19 s⁻¹ | Not Active | Not Active
